Only some compounds are listed: those with a hit (about 2.3% of all), similar ones and a draw of the others.
MEKK2 mut-MEK5 – signal of MEK5 binding to mutant human MEKK2 PB1 domain; bead flow cytometry, Alexa488-MEK5 binding to MEKK2 mutant; percent response, % at 10 µM; hit rate 0.35% among 290,000; AID 1530; in the data active = percent response above about 24%, passing the limit was not always enough
ABCG2 inh – inhibitors of human ABCG2 transporter, ABCB1 counter-screen | inhibition, % at 6.6 µM | hit rate 0.1% among 190,000 | IgMXP3 cells, JC-1 efflux, flow cytometry | Q9UNQ0;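 active = inhibition above 80%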;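 also: 0% = DMSO and 100% = nicardipine control wells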
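test system = two drug-resistant human cell lines, ABCG2 and ABCB1 | amount = 3 million cells/mL final, two lines in 1:1 ratio | reagent = JC-1 transporter substrate | doses = one concentration, 6.6 µM final | incubation = 10 min at 25 °C | signal = flow cytometric JC-1 green MFI at 530 nm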
MEKK3 PB1 HTS – MEKK3-MEK5 PB1 interaction, increase or decrease. AID 1529. Q99759. bead-based flow cytometry, Alexa488-MEK5 binding to MEKK3; actives lie on both sides; 0 = blocked by unlabeled MEK5, 100 = vehicle. binding response (% of control), % at 10 µM. hit rate 1.4% among 290,000;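 active = binding response more than 3 SD above or below the average of its plate-row segment, actives on both sides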;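 also: Alexa488 bead fluorescence after subtracting the streptavidin-only scavenger bead signal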
ABCB1 inh – blocks JC-1 efflux by human ABCB1 transporter; P08183; CCRF-Adr cells, flow cytometry; inhibition, % at 6.6 µM; hit rate 0.067% among 190,000; in the data active = inhibition above about 40%;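 also: 0% = vehicle and 100% = reference inhibitor; higher value means more JC-1 retained so stronger ABCB1 efflux block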
Target sequence (P08183 whole entry, looked up): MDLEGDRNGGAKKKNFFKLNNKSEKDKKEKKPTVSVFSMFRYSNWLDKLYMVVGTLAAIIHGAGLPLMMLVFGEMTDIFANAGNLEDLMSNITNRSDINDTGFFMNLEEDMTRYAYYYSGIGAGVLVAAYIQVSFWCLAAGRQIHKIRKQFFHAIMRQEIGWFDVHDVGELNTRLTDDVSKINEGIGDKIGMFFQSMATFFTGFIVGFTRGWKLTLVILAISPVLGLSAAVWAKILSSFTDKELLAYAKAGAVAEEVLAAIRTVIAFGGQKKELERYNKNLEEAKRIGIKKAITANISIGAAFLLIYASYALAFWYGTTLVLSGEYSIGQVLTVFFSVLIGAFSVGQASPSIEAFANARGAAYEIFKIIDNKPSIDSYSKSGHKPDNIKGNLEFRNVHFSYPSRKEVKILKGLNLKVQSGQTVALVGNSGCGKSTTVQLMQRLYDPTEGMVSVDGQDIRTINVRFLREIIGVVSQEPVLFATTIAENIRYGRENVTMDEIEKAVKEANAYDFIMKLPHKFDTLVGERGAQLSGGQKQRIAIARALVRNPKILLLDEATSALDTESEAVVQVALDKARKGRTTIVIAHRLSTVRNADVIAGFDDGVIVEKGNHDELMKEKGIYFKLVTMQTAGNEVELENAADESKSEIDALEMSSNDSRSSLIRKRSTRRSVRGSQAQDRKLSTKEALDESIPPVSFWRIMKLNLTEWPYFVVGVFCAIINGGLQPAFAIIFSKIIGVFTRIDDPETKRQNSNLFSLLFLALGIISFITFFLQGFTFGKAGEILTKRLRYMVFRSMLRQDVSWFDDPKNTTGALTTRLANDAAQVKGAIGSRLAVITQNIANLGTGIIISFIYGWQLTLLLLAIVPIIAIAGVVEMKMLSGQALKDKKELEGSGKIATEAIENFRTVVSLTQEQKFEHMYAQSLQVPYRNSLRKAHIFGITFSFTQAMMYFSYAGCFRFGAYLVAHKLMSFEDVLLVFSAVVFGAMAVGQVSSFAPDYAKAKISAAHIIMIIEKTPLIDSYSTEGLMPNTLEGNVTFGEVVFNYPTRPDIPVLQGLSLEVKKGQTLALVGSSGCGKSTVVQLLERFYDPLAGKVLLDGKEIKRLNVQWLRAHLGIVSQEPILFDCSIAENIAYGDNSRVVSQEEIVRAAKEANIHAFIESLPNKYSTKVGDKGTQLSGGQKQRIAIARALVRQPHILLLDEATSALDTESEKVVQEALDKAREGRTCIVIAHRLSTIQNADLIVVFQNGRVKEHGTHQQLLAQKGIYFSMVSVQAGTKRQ
MEKK2wt PB1 HTS – raises or lowers MEK5 binding to wildtype human MEKK2 PB1 domain. Q9Y2U5. bead flow cytometry, Alexa488-MEK5 binding to MEKK2 WT; actives lie on both sides. binding response (% of control), % at 10 µM. hit rate 1.1% among 290,000. AID 1531; in the data active = binding response below about 67% or above about 130%
MEKK2wt confirm – raises or lowers MEK5 binding to wildtype human MEKK2, retest; shares compounds with MEKK3 PB1 HTS; bead flow cytometry, Alexa488-MEK5 binding to MEKK2 WT; actives lie on both sides; binding response (% of control), % at 10 µM; hit rate 2.4% among 5,900; AID 1892; in the data active = binding response below about 16% or above about 210%; inactive = in between
MEKK2mut-MEK5 – signal of MEK5 binding to mutant human MEKK2, retest | shares compounds with MEKK3 PB1 HTS | bead flow cytometry, Alexa488-MEK5 binding to MEKK2 mutant | percent response, % at 10 µM | hit rate 2% among 5,900 | AID 1893; in the data active = percent response mostly above about 71%, no sharp cut-off; inactive = mostly below about 38%;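 also: higher means compound restores mutant binding toward wildtype level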
MEKK3 confirm – MEKK3-MEK5 PB1 inhibition, single concentration confirmation; shares compounds with MEKK3 PB1 HTS; bead flow cytometry, Alexa488-MEK5 binding to MEKK3; hits give low values; binding response (% of control), % at 10 µM; hit rate 1.8% among 5,900; AID 1894;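 active = binding response below 72% of control, or above a set upper limit, though filed actives all read lower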;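 also: 100% = DMSO only wells and 0% = binding blocked by excess unlabeled MEK5; lower values mean stronger disruption of MEK5 binding to MEKK3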
Numbers without * were called inactive; [ ] = remark or other dose.

Results for COc1ccc(N2CCN(C(=O)Cn3cnc4c(cnn4-c4ccccc4)c3=O)CC2)cc1 ?
MEKK2 mut-MEK5: -2.0; ABCG2 inh: 11.3; MEKK3 PB1 HTS: 92.0; ABCB1 inh: 1.9; MEKK2wt PB1 HTS: 94.0

Results for O=[N+]([O-])c1ccccc1-c1ccc(/C=N/n2cnnc2)o1 ?
MEKK2 mut-MEK5: 6.0; ABCG2 inh: 27.5; MEKK3 PB1 HTS: 104.0; ABCB1 inh: 0.4; MEKK2wt PB1 HTS: 109.0

Results for COc1cc(/C=N/S(=O)(=O)CCc2ccccc2)cc(OC)c1O ?
MEKK2 mut-MEK5: 0.0; ABCG2 inh: 1.4; MEKK3 PB1 HTS: 128.0*; ABCB1 inh: 0.4; MEKK2wt PB1 HTS: 103.0; MEKK2wt confirm: 103.0; MEKK2mut-MEK5: -1.0; MEKK3 confirm: 100.0

What do the screens show for `COc1ccc(NC(=O)C(NC(=O)CC2NC(=O)NC2=O)c2ccccc2)cc1` (configuration not stated)?
MEKK2 mut-MEK5: 0.0; ABCG2 inh: -1.2; MEKK3 PB1 HTS: 155.0*; ABCB1 inh: -0.1; MEKK2wt PB1 HTS: 106.0; MEKK2wt confirm: 103.0; MEKK2mut-MEK5: 1.0; MEKK3 confirm: 100.0

Results for COc1ccc2cc(C(=O)NCC(=O)O)sc(=O)c2c1OC ?
ABCG2 inh: 6.0; ABCB1 inh: 0.9

How did O=C(NCc1cn(-c2ccccc2)nc1-c1ccccc1)c1cccc([N+](=O)[O-])c1 do in these assays?
MEKK2 mut-MEK5: 8.0; ABCG2 inh: 10.8; MEKK3 PB1 HTS: 101.0; ABCB1 inh: 1.2; MEKK2wt PB1 HTS: 114.0

What do the screens show for `CCOC(=O)C1CCN(C(=O)c2c(-c3c(F)cccc3Cl)noc2C)CC1`?
MEKK2 mut-MEK5: 8.0; ABCG2 inh: 3.0; MEKK3 PB1 HTS: 127.0*; ABCB1 inh: 2.2; MEKK2wt PB1 HTS: 115.0; MEKK2wt confirm: 100.0; MEKK2mut-MEK5: -6.0; MEKK3 confirm: 101.0

What do the screens show for `CC(=O)N(C)c1ccc(OCC(O)Cn2c(C)nc3ccccc32)cc1` (configuration not stated)?
MEKK2 mut-MEK5: 1.0; ABCG2 inh: -0.2; MEKK3 PB1 HTS: 135.0*; ABCB1 inh: 0.2; MEKK2wt PB1 HTS: 115.0; MEKK2wt confirm: 98.0; MEKK2mut-MEK5: -2.0; MEKK3 confirm: 101.0

How did CCC(C)[C@H](NC(=O)N1CC(=O)Nc2ccccc21)C(=O)N1CCC[C@H]1C(=O)O (some centres not stated) do in these assays?
MEKK2 mut-MEK5: 1.0; MEKK3 PB1 HTS: 100.0; MEKK2wt PB1 HTS: 100.0

Results for Cc1nsc2c1ccc1ccccc12 ?
MEKK2 mut-MEK5: -16.0; ABCG2 inh: -0.8; MEKK3 PB1 HTS: 102.0; ABCB1 inh: 0.1; MEKK2wt PB1 HTS: 89.0

How did CCCC(=O)NC(NC(=S)Nc1ccc(S(N)(=O)=O)cc1)C(Cl)(Cl)Cl (configuration not stated) do in these assays?
MEKK2 mut-MEK5: 0.0; ABCG2 inh: -5.3; MEKK3 PB1 HTS: 131.0*; ABCB1 inh: -1.0; MEKK2wt PB1 HTS: 107.0; MEKK2wt confirm: 102.0; MEKK2mut-MEK5: 5.0; MEKK3 confirm: 104.0

What do the screens show for `Cc1ccccc1NC(=S)NCc1ccc2c(c1)cc(C)n2C`?
MEKK2 mut-MEK5: -2.0; ABCG2 inh: 13.9; MEKK3 PB1 HTS: 74.0*[inhibitor]; ABCB1 inh: 1.2; MEKK2wt PB1 HTS: 61.0*[inhibitor]; MEKK2wt confirm: 109.0; MEKK2mut-MEK5: 7.0; MEKK3 confirm: 105.0

Results for CC1CC(C)CN(C(=O)CSc2nnc(N)s2)C1 (configuration not stated) ?
MEKK2 mut-MEK5: -2.0; MEKK3 PB1 HTS: 101.0; MEKK2wt PB1 HTS: 102.0

How did CCC(C)c1ccccc1N=Cc1ccc2c(c1)OCO2 (configuration not stated) do in these assays?
MEKK2 mut-MEK5: -3.0; MEKK3 PB1 HTS: 101.0; MEKK2wt PB1 HTS: 95.0

How did Cc1nnc(SCc2ccccc2Cl)n(N)c1=O do in these assays?
MEKK2 mut-MEK5: 4.0; ABCG2 inh: 1.8; MEKK3 PB1 HTS: 103.0; ABCB1 inh: 1.0; MEKK2wt PB1 HTS: 102.0

What do the screens show for `CCCCN1C(=O)/C(=C/C=C2\SCCN2C)SC1=S`?
MEKK2 mut-MEK5: -8.0; ABCG2 inh: 7.8; MEKK3 PB1 HTS: 96.0; ABCB1 inh: 1.9; MEKK2wt PB1 HTS: 92.0

How did Cc1ccc(NS(=O)(=O)c2cccc(C(=O)N/N=C/c3c(C)nn(-c4ccccc4)c3N3CCCC3)c2)c(C)c1 do in these assays?
MEKK2 mut-MEK5: 0.0; ABCG2 inh: 13.3; MEKK3 PB1 HTS: 91.0; ABCB1 inh: 0.2; MEKK2wt PB1 HTS: 100.0

Results for Cc1ccc(-c2c(C(=O)N/N=C/c3ccoc3)nnn2-c2nonc2N)cc1 ?
MEKK2 mut-MEK5: -6.0; MEKK3 PB1 HTS: 95.0; MEKK2wt PB1 HTS: 93.0

How did O=C(CCCOc1ccc(Cl)cc1Cl)N/N=C/c1ccccc1 do in these assays?
MEKK2 mut-MEK5: -1.0; ABCG2 inh: 0.1; MEKK3 PB1 HTS: 125.0; ABCB1 inh: -0.2; MEKK2wt PB1 HTS: 105.0

What do the screens show for `Cc1cc(C(=O)OC(C(=O)Nc2cccc(C(F)(F)F)c2)c2ccccc2)c(C)o1` (configuration not stated)?
MEKK2 mut-MEK5: 3.0; ABCG2 inh: 6.8; MEKK3 PB1 HTS: 145.0*; ABCB1 inh: 3.1; MEKK2wt PB1 HTS: 107.0; MEKK2wt confirm: 103.0; MEKK2mut-MEK5: 2.0; MEKK3 confirm: 101.0

How did Cc1ccc2sc(N(CCCN(C)C)C(=O)c3ccc(S(=O)(=O)N(C)C)cc3)nc2c1C do in these assays?
MEKK2 mut-MEK5: 22.0; ABCG2 inh: 1.5; MEKK3 PB1 HTS: 103.0; ABCB1 inh: 1.9; MEKK2wt PB1 HTS: 135.0

Results for O=C(O)CN1C(=O)C2(OCCCO2)c2ccccc21 ?
MEKK2 mut-MEK5: -25.0; ABCG2 inh: 2.1; MEKK3 PB1 HTS: 2.0*[inhibitor]; ABCB1 inh: 0.6; MEKK2wt PB1 HTS: 2.0*[inhibitor]; MEKK2wt confirm: 101.0; MEKK2mut-MEK5: -4.0; MEKK3 confirm: 101.0

How did CC(C(=O)Nc1cc([N+](=O)[O-])ccc1Cl)N1CCN(c2ccccc2O)CC1 (configuration not stated) do in these assays?
MEKK2 mut-MEK5: 0.0; ABCG2 inh: 26.2; MEKK3 PB1 HTS: 132.0*; ABCB1 inh: 2.5; MEKK2wt PB1 HTS: 102.0; MEKK2wt confirm: 97.0; MEKK2mut-MEK5: 2.0; MEKK3 confirm: 98.0

How did CCc1ncc(CN2CCCC(C(=O)Nc3cccc(-c4ccc(F)cc4)c3)C2)cn1 (configuration not stated) do in these assays?
MEKK2 mut-MEK5: 7.0; MEKK3 PB1 HTS: 103.0; MEKK2wt PB1 HTS: 114.0
